Calls of active or inactive are those of the source. No cut-off for these calls is given here.
What was measured:
[1] = species: Mus musculus; assay: (§1) Agonistic activity determined by its ability to inhibit the electrically evoked contraction of the mouse vas deferens (mVD); type: functional
Method in brief: (§2)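 Isolated mouse vas deferens, electrically stimulated; inhibition of evoked twitch contraction. Cumulative concentration-response curves up to 10 µM (highest concentration tested); potency expressed as pEC50.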

[2] = species: Mus musculus; assay: as §1; type: functional, organism-based; method in brief: as §2
[3] = species: Mus musculus; assay: Agonistic activity determined by its ability to inhibit the electrically evoked contraction of the mouse vas deferens (mVD); Inactive up to 10 uM; type: functional; method in brief: as §2

| EC50 [2] [nM] | Log EC50 [3] | Compound | Emax [1] [%] |
| --- | --- | --- | --- |
| 14.1 |  | C[C@H](NC(=O)CNC(=O)[C@@H](NC(=O)[C@H](Cc1ccccc1)NC(=O)CNC(=O)CNC(=O)[C@@H](N)Cc1ccccc1)[C@@H](C)O)C(=O)N[C@@H](CCCNC(=N)N)C(=O)N[C@@H](CCCCN)C(=O)N[C@@H](CO)C(=O)N[C@@H](C)C(=O)N[C@@H](CCCNC(=N)N)C(=O)N[C@@H](CCCCN)C(N)=O | 90 |
|  | inactive | C[C@H](NC(=O)CNC(=O)[C@@H](NC(=O)[C@H](Cc1ccccc1)NC(=O)CNC(=O)CNC[C@@H](N)Cc1ccccc1)[C@H](C)O)C(=O)N[C@@H](CCCN=C(N)N)C(=O)N[C@@H](CCCCN)C(=O)N[C@@H](CO)C(=O)N[C@@H](C)C(=O)N[C@@H](CCCN=C(N)N)C(=O)N[C@@H](CCCCN)C(N)=O |  |
